We go through 24 molecules from ChEMBL document CHEMBL1136045, “Synthesis, in vitro receptor binding, and in vivo evaluation of fluorescein and carbocyanine peptide-based optical contrast agents” (J Med Chem, 2002).

A value given as a limit tells only on which side of the number the result lay.

The term IC50 denotes the concentration at which inhibition is half-maximal.

Gastrin-releasing peptide receptor, sequence (P52500 whole entry): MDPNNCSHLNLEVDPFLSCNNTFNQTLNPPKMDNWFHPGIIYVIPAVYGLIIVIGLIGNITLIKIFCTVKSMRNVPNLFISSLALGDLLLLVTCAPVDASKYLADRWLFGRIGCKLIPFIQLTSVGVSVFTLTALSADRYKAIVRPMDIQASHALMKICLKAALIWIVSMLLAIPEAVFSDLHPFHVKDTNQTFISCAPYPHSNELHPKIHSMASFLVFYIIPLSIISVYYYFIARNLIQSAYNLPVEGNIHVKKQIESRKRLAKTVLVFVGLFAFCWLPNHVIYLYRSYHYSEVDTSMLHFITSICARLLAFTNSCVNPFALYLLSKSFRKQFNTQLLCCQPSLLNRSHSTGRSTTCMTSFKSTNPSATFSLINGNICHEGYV

The first experiment has as its target Gastrin-releasing peptide receptor (Rattus norvegicus, UniProt P52500). Description: In vitro binding affinity of [111In]DTPA-[Y4]-bombesin to bombesin receptor in the rat pancreatic acinar cell line, AR42J. The method in brief:
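Competition binding on AR42-J rat pancreatic acinar cell membranes (~50 μg/well) with the tracer [111In]-DTPA-[P1,Y4]-bombesin and increasing concentrations of cold competitor. Buffer was 50 mM Tris-HCl pH 7.4, 5 mM MgCl2, 0.2 mg/mL BSA. Incubation 90 min at room temperature, then filtration and washing. Bound radioactivity was gamma-counted, and IC50 came from a four-parameter fit.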
`CSCC[C@H](NC(=O)[C@H](CC(C)C)NC(=O)[C@H](Cc1c[nH]cn1)NC(=O)CNC(=O)[C@@H](NC(=O)[C@H](C)NC(=O)[C@H](Cc1c[nH]c2ccccc12)NC(=O)[C@H](CCC(N)=O)NC(=S)Nc1ccc2c(c1)C(=O)OC21c2ccc(O)cc2Oc2cc(O)ccc21)C(C)C)C(N)=O` registered an IC50 of 3.2 nM.
Same read-out and setting: under `CSCC[C@H](NC(=O)[C@H](CC(C)C)NC(=O)[C@H](Cc1c[nH]cn1)NC(=O)CNC(=O)[C@@H](NC(=O)[C@H](C)NC(=O)[C@H](Cc1c[nH]c2ccccc12)NC(=O)[C@H](CCC(N)=O)NC(=O)[C@@H](N)CCCCN)C(C)C)C(N)=O` stands 10.5 nM.
Same read-out and setting: the result for `CSCC[C@H](NC(=O)[C@H](CC(C)C)NC(=O)[C@H](Cc1c[nH]cn1)NC(=O)CNC(=O)[C@@H](NC(=O)[C@H](C)NC(=O)[C@H](Cc1c[nH]c2ccccc12)NC(=O)[C@H](CCC(N)=O)NC(=O)[C@H](CCCCNC(=O)CN1CCN(CC(=O)O)CCN(CC(=O)O)CCN(CC(=O)O)CC1)NC(=S)Nc1ccc2c(c1)C(=O)OC21c2ccc(O)cc2Oc2cc(O)ccc21)C(C)C)C(N)=O` reads 15 nM; that for `CSCC[C@H](NC(=O)[C@H](CC(C)C)NC(=O)[C@H](Cc1c[nH]cn1)NC(=O)CNC(=O)[C@@H](NC(=O)[C@H](C)NC(=O)[C@H](Cc1c[nH]c2ccccc12)NC(=O)[C@H](CCC(N)=O)NC(=O)CNC(=O)[C@H](CO)NC(=O)CNC(=S)Nc1ccc2c(c1)C(=O)OC21c2ccc(O)cc2Oc2cc(O)ccc21)C(C)C)C(N)=O`, 9.2 nM; that for `CSCC[C@H](NC(=O)[C@H](CC(C)C)NC(=O)[C@H](Cc1c[nH]cn1)NC(=O)CNC(=O)[C@@H](NC(=O)[C@H](C)NC(=O)[C@H](Cc1c[nH]c2ccccc12)NC(=O)[C@H](CCC(N)=O)NC(=O)[C@H](CCCCN)NC(=O)CN(CCN(CCN(CC(=O)O)CC(=O)O)CC(=O)O)CC(=O)O)C(C)C)C(N)=O`, 410 nM.
For the molecule `CSCC[C@H](NC(=O)[C@H](CC(C)C)NC(=O)[C@H](Cc1c[nH]cn1)NC(=O)CNC(=O)[C@@H](NC(=O)[C@H](C)NC(=O)[C@H](Cc1c[nH]c2ccccc12)NC(=O)[C@H](CCC(N)=O)NC(=O)[C@H](CCCCNC(=S)Nc1ccc2c(c1)C(=O)OC21c2ccc(O)cc2Oc2cc(O)ccc21)NC(=S)Nc1ccc2c(c1)C(=O)OC21c2ccc(O)cc2Oc2cc(O)ccc21)C(C)C)C(N)=O`, the IC50 was determined as 9.5 nM.
Same read-out and setting: under `CSCC[C@H](NC(=O)[C@H](CC(C)C)NC(=O)[C@H](Cc1c[nH]cn1)NC(=O)CNC(=O)[C@@H](NC(=O)[C@H](C)NC(=O)[C@H](Cc1c[nH]c2ccccc12)NC(=O)[C@H](CCC(N)=O)NC(=O)[C@H](CCCCN)NC(=S)Nc1ccc2c(c1)C(=O)OC21c2ccc(O)cc2Oc2cc(O)ccc21)C(C)C)C(N)=O` stands 5.8 nM; under `CSCC[C@H](NC(=O)[C@H](CC(C)C)NC(=O)[C@H](Cc1c[nH]cn1)NC(=O)CNC(=O)[C@@H](NC(=O)[C@H](C)NC(=O)[C@H](Cc1c[nH]c2ccccc12)NC(=O)[C@H](CCC(N)=O)NC(=O)CNC(=O)[C@H](CO)NC(=O)CNC(=O)[C@@H](N)CCCCN)C(C)C)C(N)=O`, 4.8 nM; under `CSCC[C@H](NC(=O)[C@H](CC(C)C)NC(=O)[C@H](Cc1cnc[nH]1)NC(=O)CNC(=O)[C@@H](NC(=O)[C@H](C)NC(=O)[C@H](Cc1c[nH]c2ccccc12)NC(=O)[C@@H](N)CCC(N)=O)C(C)C)C(N)=O`, 28.3 nM.
With `CSCC[C@H](NC(=O)[C@H](CC(C)C)NC(=O)[C@H](Cc1c[nH]cn1)NC(=O)CNC(=O)[C@@H](NC(=O)[C@H](C)NC(=O)[C@H](Cc1c[nH]c2ccccc12)NC(=O)[C@H](CCC(N)=O)NC(=O)[C@H](CC(N)=O)NC(=O)CNC(=O)[C@H](Cc1ccc(O)cc1)NC(=O)[C@H](CCCN=C(N)N)NC(=O)[C@H](CCC(N)=O)NC(=O)[C@@H]1CCCN1C(=O)CN(CCN(CCN(CC(=O)O)CC(=O)O)CC(=O)O)CC(=O)O)C(C)C)C(N)=O`, the IC50 is 4.7 nM.
Molecule `CSCC[C@H](NC(=O)[C@H](CC(C)C)NC(=O)[C@H](Cc1c[nH]cn1)NC(=O)CNC(=O)[C@@H](NC(=O)[C@H](C)NC(=O)[C@H](Cc1c[nH]c2ccccc12)NC(=O)[C@H](CCC(N)=O)NC(=O)CNC(=O)[C@H](CO)NC(=O)CNC(=O)[C@H](CCCCNC(=S)Nc1ccc2c(c1)C(=O)OC21c2ccc(O)cc2Oc2cc(O)ccc21)NC(=S)Nc1ccc2c(c1)C(=O)OC21c2ccc(O)cc2Oc2cc(O)ccc21)C(C)C)C(N)=O` yielded an IC50 of 20.5 nM.
For the molecule `CSCC[C@H](NC(=O)[C@H](CC(C)C)NC(=O)[C@H](Cc1c[nH]cn1)NC(=O)CNC(=O)[C@@H](NC(=O)[C@H](C)NC(=O)[C@H](Cc1c[nH]c2ccccc12)NC(=O)[C@H](CCC(N)=O)NC(=O)[C@H](CCCCNC(=O)CN(CCN(CCN(CC(=O)O)CC(=O)O)CC(=O)O)CC(=O)O)NC(=O)CN(CCN(CCN(CC(=O)O)CC(=O)O)CC(=O)O)CC(=O)O)C(C)C)C(N)=O`, the IC50 came to 240 nM.
Turning to `CSCC[C@H](NC(=O)[C@H](CC(C)C)NC(=O)[C@H](Cc1c[nH]cn1)NC(=O)CNC(=O)[C@@H](NC(=O)[C@H](C)NC(=O)[C@H](Cc1c[nH]c2ccccc12)NC(=O)[C@H](CCC(N)=O)NC(=O)CNC(=O)[C@H](CO)NC(=O)CNC(=O)[C@@H](N)CCCCNC(=S)Nc1ccc2c(c1)C(=O)OC21c2ccc(O)cc2Oc2cc(O)ccc21)C(C)C)C(N)=O`, the IC50 came out at 9.6 nM.
Same read-out and setting: the result for `CSCC[C@H](NC(=O)[C@H](CC(C)C)NC(=O)[C@H](Cc1c[nH]cn1)NC(=O)CNC(=O)[C@@H](NC(=O)[C@H](C)NC(=O)[C@H](Cc1c[nH]c2ccccc12)NC(=O)[C@H](CCC(N)=O)NC(=O)CNC(=O)[C@H](CO)NC(=O)CNC(=O)[C@H](CCCCN)NC(=S)Nc1ccc2c(c1)C(=O)OC21c2ccc(O)cc2Oc2cc(O)ccc21)C(C)C)C(N)=O` reads 15.6 nM; that for `CSCC[C@H](NC(=O)[C@H](CC(C)C)NC(=O)[C@H](Cc1c[nH]cn1)NC(=O)CNC(=O)[C@@H](NC(=O)[C@H](C)NC(=O)[C@H](Cc1c[nH]c2ccccc12)NC(=O)[C@H](CCC(N)=O)NC(=O)CNC(=O)[C@H](CO)NC(=O)CN)C(C)C)C(N)=O`, 7.6 nM.
Still for that read-out and setting: the result for `CSCC[C@H](NC(=O)[C@H](CC(C)C)NC(=O)[C@H](Cc1c[nH]cn1)NC(=O)CNC(=O)[C@@H](NC(=O)[C@H](C)NC(=O)[C@H](Cc1c[nH]c2ccccc12)NC(=O)[C@H](CCC(N)=O)NC(=O)[C@H](CCCCNC(=S)Nc1ccc2c(c1)C(=O)OC21c2ccc(O)cc2Oc2cc(O)ccc21)NC(=O)CN(CCN(CCN(CC(=O)O)CC(=O)O)CC(=O)O)CC(=O)O)C(C)C)C(N)=O` reads 276 nM.
The molecule `CSCC[C@H](NC(=O)[C@H](CC(C)C)NC(=O)[C@H](Cc1c[nH]cn1)NC(=O)CNC(=O)[C@@H](NC(=O)[C@H](C)NC(=O)[C@H](Cc1c[nH]c2ccccc12)NC(=O)[C@H](CCC(N)=O)NC(=O)[C@@H](N)CCCCNC(=S)Nc1ccc2c(c1)C(=O)OC21c2ccc(O)cc2Oc2cc(O)ccc21)C(C)C)C(N)=O` came in with a half-inhibitory concentration (IC50) of 5.7 nM.
The same measure, in the same setting: the result for `CSCC[C@H](NC(=O)[C@H](CC(C)C)NC(=O)[C@H](Cc1c[nH]cn1)NC(=O)CNC(=O)[C@@H](NC(=O)[C@H](C)NC(=O)[C@H](Cc1c[nH]c2ccccc12)NC(=O)[C@H](CCC(N)=O)NC(=O)[C@H](CCCCNC(=O)CN(CCN(CCN(CC(=O)O)CC(=O)O)CC(=O)O)CC(=O)O)NC(=S)Nc1ccc2c(c1)C(=O)OC21c2ccc(O)cc2Oc2cc(O)ccc21)C(C)C)C(N)=O` reads 20 nM; that for `CSCC[C@H](NC(=O)[C@H](CC(C)C)NC(=O)[C@H](Cc1c[nH]cn1)NC(=O)CNC(=O)[C@@H](NC(=O)[C@H](C)NC(=O)[C@H](Cc1c[nH]c2ccccc12)NC(=O)[C@H](CCC(N)=O)NC(=O)[C@@H](N)CCCCNC(=O)CN(CCN(CCN(CC(=O)O)CC(=O)O)CC(=O)O)CC(=O)O)C(C)C)C(N)=O`, 4.8 nM.

The next experiment concerns the target Somatostatin receptor. Description: In vitro binding affinity of [111In]DTPA-[Y3]-octreotate to somatostatin receptor in the rat pancreatic tumor cell line, […]. In outline:
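Competition binding on CA20948 rat pancreatic cell membranes with the tracer [111In]-DTPA-[Y3]-octreotate and increasing concentrations of unlabeled competitor. Incubation 90 min at room temperature, then filtration and buffer washes. Filter-bound radioactivity was gamma-counted, and IC50 came from a four-parameter curve fit. Specific activity of the radiolabeled peptide was >1400 Ci/mmol.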
`C[C@@H](O)[C@H](NC(=O)[C@H]1CSSC[C@H](NC(=O)[C@@H](Cc2ccccc2)NC(=O)C(CCCCNC(=O)CN(CCN(CCN(CC(=O)O)CC(=O)O)CC(=O)O)CC(=O)O)/N=C(\S)Nc2ccc3c(c2)C(=O)OC32c3ccc(O)cc3Oc3cc(O)ccc32)C(=O)N[C@@H](Cc2ccc(O)cc2)C(=O)N[C@H](Cc2c[nH]c3ccccc23)C(=O)N[C@@H](CCCCN)C(=O)N[C@H]([C@@H](C)O)C(=O)N1)C(=O)O` (some centres undefined) yielded an IC50 of 71.3 nM.
Molecule `C[C@@H](O)[C@H](NC(=O)[C@H]1CSSC[C@H](NC(=O)[C@H](N)Cc2ccccc2)C(=O)N[C@@H](Cc2ccc(O)cc2)C(=O)N[C@H](Cc2c[nH]c3ccccc23)C(=O)N[C@@H](CCCCN)C(=O)N[C@H]([C@@H](C)O)C(=O)N1)C(=O)O` came in with an IC50 of 0.6 nM.
The same measure, in the same setting: the result for `C[C@@H](O)[C@H](NC(=O)[C@H]1CSSC[C@H](NC(=O)[C@@H](Cc2ccccc2)NC(=O)CN(CCN(CCN(CC(=O)O)CC(=O)O)CC(=O)O)CC(=O)O)C(=O)N[C@@H](Cc2ccc(O)cc2)C(=O)N[C@H](Cc2c[nH]c3ccccc23)C(=O)N[C@@H](CCCCN)C(=O)N[C@H]([C@@H](C)O)C(=O)N1)C(=O)O` reads 1.9 nM; that for `C[C@@H](O)[C@H](NC(=O)[C@H]1CSSC[C@H](NC(=O)[C@@H](Cc2ccccc2)NC(=O)C(CCCC/N=C(/S)Nc2ccc3c(c2)C(=O)OC32c3ccc(O)cc3Oc3cc(O)ccc32)NC(=O)CN2CCN(CC(=O)O)CCN(CC(=O)O)CCN(CC(=O)O)CC2)C(=O)N[C@@H](Cc2ccc(O)cc2)C(=O)N[C@H](Cc2c[nH]c3ccccc23)C(=O)N[C@@H](CCCCN)C(=O)N[C@H]([C@@H](C)O)C(=O)N1)C(=O)O` (some centres undefined), 10.3 nM; that for `C[C@@H](O)[C@H](NC(=O)[C@H]1CSSC[C@H](NC(=O)[C@@H](Cc2ccccc2)NC(=O)CC/N=C(\S)Nc2ccc3c(c2)C(=O)OC32c3ccc(O)cc3Oc3cc(O)ccc32)C(=O)N[C@@H](Cc2ccc(O)cc2)C(=O)N[C@H](Cc2c[nH]c3ccccc23)C(=O)N[C@@H](CCCCN)C(=O)N[C@H]([C@@H](C)O)C(=O)N1)C(=O)O`, over 1000 nM.
